# Rows were chosen to be rich in hits. Some 9.2% of all compounds tested hit in one or more screens of this group.
# Lmaj promast = Leishmania major promastigote growth inhibition; Leishmania major promastigotes, resazurin fluorescence viability; 200,000 tested, 9% active; AID 1063; inhibition, % at 10 µM; in the data active = inhibition above about 50%;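 note: promastigotes grown with compound for 44 hours at 28 °C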
# Dynein transport = dynein cargo transport inhibition; 3617.4 mouse cells, GR-EGFP nuclear translocation imaging; test concentration mostly 20 µM; stimulated with dexamethasone, 1 µM; hits give low values; z-score, hits read low; 220,000 tested, 0.47% active; AID 1381;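 active = plate z-score of nuclear minus cytoplasmic receptor signal below a set negative limit, without overly bright fluorescence or cell loss, cut at about -3.5 in these data, passing the limit was not always enough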;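 note: z-score of nuclear minus cytoplasmic ring GR-EGFP intensity difference per well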
#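 Also added: dexamethasone, 1.0 µM final. Medium: tet-free, stripped-serum medium. Detection: fixed, Hoechst-stained cells imaged at 10x for EGFP. Read-out: nuclear-to-cytoplasmic GR-EGFP distribution per well. Times: induction 48 h, compound 1 h, agonist 30 min.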
# Autophagy mod = alters autophagy in cells | MEF GFP-LC3 puncta imaging; test concentration mostly 10 µM | calls only at 10 µM (by protocol) | 190,000 tested, 0.98% active;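 active = percentage of spot-positive cells more than 3 SD above its plate mean, without a fluorescence outlier flag or 80% toxicity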;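 note: spot-positive cell cutoff set from DMSO-treated cells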
# PTEN del growth = growth suppressors of cells with PTEN tumor suppressor deletion; AID 827; HCT116 PTEN-null viability, CellTiter-Glo, 60 h; hits give low values; viability, % at 10 µM; 140,000 tested, 1.2% active;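 active = viability at or below a set limit, 4 SD under the median of all tested compounds, cut at about 3.7% in these data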;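 note: PTEN knockout HCT116 line with beta catenin targeted HCT116 as companion control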
# bCat KO growth = beta-catenin-lacking colon tumor cell growth suppression. 140,000 tested, 1.5% active. AID 818. HCT116 beta-catenin knockout viability, CellTiter-Glo, 60 h; hits give low values. viability, % at 10 µM;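 active = viability at or under a set limit, the compound median less 4 SD, cut at about 6% in these data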;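 note: 0% = Hyamine 1622 control at 20 µM and 100% = untreated cell control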
# * marks the source's active call; other numbers are inactive results; i = inactive; x = no result shown; + = active, no number.
SMILES,Lmaj promast,Dynein transport,Autophagy mod,PTEN del growth,bCat KO growth
COc1cccc2c1C(=O)C=C(C)C2=O,99.3*,-2.88,i,2.9*,1.8*
Cc1cc(Br)ccc1OCCn1ccnc1,72.1*,-0.461,i,92.4,91.9
Cc1cc(C)c(S(=O)(=O)c2c(C)cccc2C)c(Cl)n1,100.3*,4.48,i,83.1,81.0
Cc1cc(C)c(NC(=O)CN(C2CCCCC2)C2CCCCC2)c(C)c1,95.9*,-0.912,i,69.2,70.2
Cc1c(CCC(=O)O)c(=O)oc2c(C)c(OCc3cc4c(cc3Cl)OCO4)ccc12,x,-0.308,x,x,x
COc1cc(-c2cc(N)n(S(=O)(=O)c3ccc(F)cc3)n2)cc(OC)c1OC,22.1,2.42,i,77.6,71.1
COc1ccc(Cl)cc1NC(=O)c1[nH]nc(OC)c1[N+](=O)[O-],53.4*,1.87,i,x,x
CC1CCCN(CCCOc2ccc([N+](=O)[O-])cc2)C1 (stereo not drawn),88.5*,-0.117,i,79.0,96.9
COc1ccc(Br)c(OC)c1C(=O)NC(=O)Nc1nc(C)cc(C)n1,x,0.369,x,x,x
Cc1cc(Nc2cccc(F)c2)nc(NCc2ccccc2)n1,100.4*,0.57,i,1.4*,2.9*
Cc1ccc(SCC(=O)Nc2ccc(S(=O)(=O)Nc3nccs3)cc2)cc1,-6.1,-0.85,+,95.4,100.3
COc1cc(-c2nc(-c3ccccc3)c(-c3cccs3)[nH]2)cc(OC)c1OC,89.9*,-0.153,i,43.0,60.4
COc1cccc(C(=O)Nc2cc(-c3cn4cccnc4n3)ccc2C)c1,-3.0,0.429,i,x,x
CCOCCCn1c(SC(C(=O)Nc2cc(C)ccc2C)c2ccccc2)nnc1-c1ccc(Cl)cc1 (stereo not drawn),60.7*,2.2,i,59.0,52.5
O=S(=O)(c1ccc2c(c1)OCCO2)N1CCN(Cc2ccc3c(c2)OCO3)CC1,73.5*,-0.227,i,100.0,96.3
OCCN1CCN(CCCc2c3c(cc4c2CCC4)CCC3)CC1,86.2*,-0.583,i,79.4,73.8
CCN(CC)S(=O)(=O)c1ccc(OC(C)C)c(NC(=O)c2c3c(nc4ccccc24)CCN(Cc2ccccc2)C3)c1,58.4*,0.654,i,61.6,64.6
COC(=O)c1oc2ccc(Cl)cc2c1-n1cccc1,-4.2,-0.49,i,96.9,87.5
CCOC(=O)C(C)CC(C)C(=O)N1CCOCCOCCN(C(=O)C(C)CC(C)C(=O)OCC)CCOCC1 (stereo not drawn),-5.2,-0.109,i,97.2,99.5
COc1ccccc1N1CCN(C2CCN(S(=O)(=O)c3ccc(C)cc3)CC2)CC1,x,0.258,x,x,x
N#C/C(=C/c1ccc(N2CCCCC2)cc1)c1cccc(F)c1,99.0*,0.956,i,70.8,66.3
CCn1cc(C2=NOC(C(=O)Nc3ccc4c(c3)OCO4)C2)c(C)n1 (stereo not drawn),56.7*,3.32,i,90.5,90.0
N#CC(C(=O)NCCc1ccccc1)c1nc2ccccc2nc1N1CCCCC1 (stereo not drawn),14.6,0.603,i,66.7,81.5
COc1ccc(C(=O)OC(COc2ccccc2)Cn2ccnc2)cc1 (stereo not drawn),100.0*,-0.59,i,74.1,66.4
COc1ccc2[nH]c(=O)c(CN(Cc3ccco3)Cc3nnnn3Cc3ccccc3)cc2c1,1.5,-0.732,i,94.8,89.4
SMILES,Lmaj promast,Dynein transport,Autophagy mod,PTEN del growth,bCat KO growth
Cc1ccccc1OCC(O)CN1CCN(CCN2C(=O)c3cccc4cccc(c34)C2=O)CC1 (stereo not drawn),99.7*,1.2,i,30.9,41.4
CCc1c(C(=O)NCc2ccc3c(c2)OCO3)[nH]c(C)c1C(C)=O,3.1,-0.464,i,88.9,88.4
COCC(=O)Nc1cc(C(=O)Nc2cccc(C)c2C)ccc1Cl,-3.4,0.244,i,117.2,107.3
CCC(C)c1ccc(OCc2ccc(C(=O)OC)o2)cc1 (stereo not drawn),x,-0.0765,x,x,x
O=C(NCCCn1ccnc1)c1cc2c(s1)CCCCC2,59.9*,-0.114,i,80.9,76.1
Cc1oc(/N=C/c2cccc3ccccc23)c(C#N)c1C,-5.2,-0.137,i,87.1,79.0
COc1cc(-c2nc(-c3ccc4c(c3)-c3ccccc3S4(=O)=O)c(-c3ccccc3)[nH]2)cc(OC)c1OC,98.9*,0.178,i,68.9,68.8
O=C(NCc1n[nH]c(=S)n1-c1ccc([N+](=O)[O-])cc1)c1ccc(S(=O)(=O)N2CCOCC2)cc1,-2.7,0.473,i,x,x
Cc1ccc(-c2ccc(=O)n(CC(=O)N3CCN(c4cccc(C)c4)C(C)C3)n2)cc1 (stereo not drawn),-7.4,3.96,i,83.1,85.4
CC(CS(=O)(=O)c1ccc2ccccc2c1)N1CCN(C2CCCCC2)CC1 (stereo not drawn),82.5*,-0.697,i,x,x
CCSc1ccccc1C(=O)N1CCCC1,-1.9,0.455,i,105.1,110.2
CCC(C)(C)n1nnnc1C(C(C)C)N1CCSCC1 (stereo not drawn),1.6,1.23,+,77.8,69.7
Cc1nc(NC2=NCN(CCCN3CCOCC3)CN2)nc2c(C)cccc12,88.4*,0.189,i,26.1,18.8
CCCN(CCC)S(=O)(=O)c1ccc(C(=O)Nc2nc3c(s2)CCc2ccccc2-3)cc1,5.0,-0.236,i,2.9*,3.1*
O=C(Cn1nnc(-c2ccccc2F)n1)NCc1ccco1,-10.7,0.132,i,x,x
CCN1C(=O)/C(=C/c2ccc(C)s2)NC1=S,0.3,-0.916,i,98.8,83.0
COc1cccc(C2c3c(C)nn(-c4ccc([N+](=O)[O-])cc4)c3N=C3C(=O)Nc4ccccc4N32)c1 (stereo not drawn),64.7*,0.813,+,x,x
COc1ccc2cc3cc(C(=O)NCCCN4CCc5ccccc5C4)sc3nc2c1,95.5*,-0.36,i,55.7,54.2
Cc1nc2nc(C)c(CCC(=O)NC(C)c3ccc4c(c3)OCCO4)c(C)n2n1 (stereo not drawn),-3.3,2.17,i,103.4,96.4
Cc1nc(NC(=O)/C=C/c2ccc(C(C)(C)C)cc2)sc1C(=O)N(C)C,60.8*,-0.107,i,83.2,89.8
CS(=O)(=O)N1CCN(C/C=C/c2ccccc2)CC1,2.0,0.749,i,102.4,102.4
CCN(CCO)C(=O)CC(c1ccccc1)c1cc(Br)ccc1O (stereo not drawn),50.1*,-0.488,i,98.7,95.2
O=C(c1cccc(F)c1)N1CCC(N2CCOCC2)CC1,62.5*,0.339,i,108.6,105.7
Cc1ccc(NC(=S)NC2CCN(Cc3ccccc3)CC2)cc1C,94.0*,1.29,i,x,x
O=c1c2ccccc2nnn1CSc1nnc(-c2cccc(S(=O)(=O)N3CCCCC3)c2)o1,71.2*,-0.215,i,55.1,48.8
Cc1ccccc1OCc1nnc(SCc2cc(=O)[nH]c3ccccc23)n1-c1ccccc1,75.0*,0.0941,i,63.8,73.4
COc1cccc(N2CCN(C3CCCC(C)C3)CC2)c1 (stereo not drawn),69.2*,-0.769,i,72.0,71.4
CCSC1=NN2CCS(=O)(=O)N=C2S1,-8.1,0.0327,i,x,x

# Screens from PubChem BioAssay.
